Assay outcomes (PubChem)
bCat nuc transl = modulators of beta-catenin nuclear translocation; HeLa beta-catenin nuclear translocation, immunofluorescence imaging; nuclear translocation activity, % at 5 µM; 190,000 compounds, 0.3% hits; AID 1665;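 active means nuclear translocation activity above 50% at 5 µM, with a well cell count of 50 or more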;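 further: per-cell ratio of nuclear to cytoplasmic median beta-catenin stain intensity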
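System: HeLa cells, endogenous beta-catenin; compound dosing: 5 µM primary single dose, 0.1% DMSO, 0.02–20 µM confirmation series; incubation: 24 h compound exposure at 37°C, 5% CO2; signal: beta-catenin immunofluorescence imaging with DAPI; evaluation: % activation, nuclear-to-cytoplasmic median beta-catenin signal ratio per cell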
MT stabilizer = stabilizes microtubules in HeLa cells; 200,000 compounds, 0.83% hits; AID 2205; HeLa tubulin immunostaining HCS, 24 h; share of cells brighter than vehicle mean+2SD; % tubulin-high responders, % at 10 µM;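 active means plate Z-score above 3 for both tubulin-high and condensed-nucleus cell shares, with cell loss under 80%, at 10 µM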;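 further: anti alpha tubulin signal scored within the nucleus-defined area of each cell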
HSV augment = increases HSV replication in cells | HSV replication augmentation in cells, fold increase | maximum fold increase | 220,000 compounds, 0.005% hits | AID 1956; in the data active means maximum fold increase above about 1.5; tested in PC3 cells
Dynein cargo inh = dynein cargo transport inhibition | z-score, hits read low | 220,000 compounds, 0.47% hits | 3617.4 mouse cells, GR-EGFP nuclear translocation imaging; test concentration mostly 20 µM; stimulated with dexamethasone, 1 µM; stronger effect = lower value;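 active means plate z-score of nuclear minus cytoplasmic receptor signal below a set negative limit, without overly bright fluorescence or cell loss, cut at about -3.5 in these data, passing the limit was not always enough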;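 further: z-score of nuclear minus cytoplasmic ring GR-EGFP intensity difference per well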
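Buffer or medium: tet-free medium with charcoal-stripped serum / Also added: dexamethasone agonist, 1.0 µM final, for 30 min / Timing: induction 48 h, compound 1 h, agonist 30 min / Measured by: high-content fluorescence imaging after fixation / Read-out: nuclear-to-cytoplasmic GR-EGFP distribution per well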
Lmaj promast = Leishmania major promastigote growth inhibition; Leishmania major promastigotes, resazurin fluorescence viability; AID 1063; inhibition, % at 10 µM; 200,000 compounds, 9% hits; in the data active means inhibition above about 50%;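 further: promastigotes grown with compound for 44 hours at 28 °C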
Hits are given with their value. A selection: hits, their analogues and other compounds. The true share with any hit is near 8.9%.

Results for CCOC(=O)c1c(CN2CCCCC2)n(C)c2ccc(OC)c(S(=O)(=O)c3ccccc3)c12 ?
bCat nuc transl: inactive; MT stabilizer: inactive; HSV augment: inactive; Dynein cargo inh: inactive; Lmaj promast: inactive

What do the screens show for `CCCN1C2=NCCCN2c2ccccc21`?
bCat nuc transl: inactive; MT stabilizer: inactive; HSV augment: inactive; Dynein cargo inh: inactive; Lmaj promast: inactive

How did OCCC1CN(Cc2nc(-c3ccccc3)cs2)CCN1CCc1ccccc1 (stereo not given) do in these assays?
bCat nuc transl: inactive; MT stabilizer: inactive; HSV augment: inactive; Dynein cargo inh: inactive; Lmaj promast: 86.7

What do the screens show for `COc1ccc(OC(=O)Nc2ccc([N+](=O)[O-])cc2OC)cc1`?
bCat nuc transl: inactive; HSV augment: inactive; Dynein cargo inh: inactive

How did O=C([C@@H]1CC=C[C@@H]2CCN(C3CCCCC3)C(=O)[C@@H]21)N1CCN(c2ccccc2)CC1 do in these assays?
HSV augment: inactive

What do the screens show for `N#Cc1ccsc1NC(=O)CN1CCCCCC1`?
MT stabilizer: inactive; HSV augment: inactive; Dynein cargo inh: inactive; Lmaj promast: 59

What do the screens show for `O=[N+]([O-])c1nn(-c2ccc3c(c2)OCCO3)n(O)c1=NC1CCN(Cc2ccccc2)CC1`?
bCat nuc transl: inactive; MT stabilizer: inactive; HSV augment: inactive; Dynein cargo inh: inactive; Lmaj promast: 76

What do the screens show for `CCc1c(C)nc2cc(-c3cc(OC)cc(OC)c3)nn2c1N1CCCC1`?
MT stabilizer: inactive; HSV augment: inactive; Dynein cargo inh: inactive; Lmaj promast: inactive

How did COC(=O)COc1ccccc1/C=C1/NC(=O)NC1=O do in these assays?
MT stabilizer: inactive; HSV augment: inactive; Dynein cargo inh: inactive; Lmaj promast: 53

What do the screens show for `CCNC(=S)SCCOc1ccc(C)cc1`?
bCat nuc transl: inactive; MT stabilizer: inactive; HSV augment: inactive; Dynein cargo inh: inactive; Lmaj promast: 57

Results for CSc1ccccc1NC(=O)CN(C)C(C)C(=O)Nc1ccc(C#N)cc1 (stereo not given) ?
bCat nuc transl: inactive; MT stabilizer: inactive; HSV augment: inactive; Dynein cargo inh: inactive; Lmaj promast: 56

How did COc1ccc(NS(=O)(=O)c2ccc3nc(COc4ccc5ccccc5c4)[nH]c3c2)cc1 do in these assays?
bCat nuc transl: inactive; MT stabilizer: inactive; HSV augment: inactive; Dynein cargo inh: inactive; Lmaj promast: inactive

Results for Cc1ccc(O)c(CP(=O)(c2ccccc2)c2ccccc2)c1 ?
MT stabilizer: inactive; HSV augment: inactive; Dynein cargo inh: inactive; Lmaj promast: 84

Results for O=[N+]([O-])c1ccc(O)c(NC(=S)Nc2ccccc2)c1 ?
bCat nuc transl: inactive; MT stabilizer: inactive; HSV augment: inactive; Dynein cargo inh: inactive; Lmaj promast: inactive

What do the screens show for `Cc1ccc(NC(=O)/C(C#N)=C(\N)C(Cl)(Cl)Cl)nc1`?
bCat nuc transl: inactive; MT stabilizer: inactive; HSV augment: inactive; Dynein cargo inh: inactive; Lmaj promast: 100

What do the screens show for `CC1CCN(CCCOc2ccc(OCc3ccccc3)cc2)CC1`?
bCat nuc transl: inactive; MT stabilizer: inactive; HSV augment: inactive; Dynein cargo inh: inactive; Lmaj promast: 100.2

What do the screens show for `Cc1cc(N2CCN(C)CC2)nc2ccc(NC(=S)NCCN3CCc4ccccc4C3)cc12`?
bCat nuc transl: inactive; MT stabilizer: inactive; HSV augment: inactive; Dynein cargo inh: inactive; Lmaj promast: 100.5

What do the screens show for `CCOc1ccccc1NC(=O)/C(C#N)=C/c1c(C)nn(-c2ccccc2)c1Cl`?
MT stabilizer: inactive; HSV augment: inactive; Dynein cargo inh: inactive; Lmaj promast: 82

How did COC(=O)c1ccc2c(=O)n(CC3CCCO3)c(SCC(=O)Nc3ccccc3Cl)nc2c1 (stereo not given) do in these assays?
MT stabilizer: inactive; HSV augment: inactive; Dynein cargo inh: inactive; Lmaj promast: inactive

Results for COC(=O)c1ccccc1N/C=C/C(=O)c1ccc(Br)cc1 ?
bCat nuc transl: inactive; MT stabilizer: inactive; HSV augment: inactive; Dynein cargo inh: inactive; Lmaj promast: 73.4

Results for COc1ccc(Oc2c(C)oc3c(CN4CCOCC4)c(O)ccc3c2=O)cc1 ?
bCat nuc transl: inactive; MT stabilizer: inactive; HSV augment: inactive; Dynein cargo inh: inactive; Lmaj promast: inactive

Results for CN1OC(Cn2cc(C#N)c(=O)n(C)c2=O)CC1c1ccccc1 (stereo not given) ?
bCat nuc transl: inactive; MT stabilizer: inactive; HSV augment: inactive; Dynein cargo inh: inactive; Lmaj promast: inactive

What do the screens show for `COc1ccc(Cl)cc1-n1c(C)cc(C(=O)O)c1C`?
bCat nuc transl: inactive; MT stabilizer: inactive; HSV augment: inactive; Dynein cargo inh: inactive; Lmaj promast: inactive

How did Cc1ccc(Nc2cc(C)nn2-c2nc(C)cc(C)n2)cc1 do in these assays?
bCat nuc transl: inactive; MT stabilizer: inactive; HSV augment: inactive; Dynein cargo inh: inactive; Lmaj promast: 92

Results for Cc1ccc(S(=O)(=O)CCC(=O)Nc2cccc([N+](=O)[O-])c2)cc1 ?
bCat nuc transl: inactive; MT stabilizer: inactive; HSV augment: inactive; Dynein cargo inh: inactive; Lmaj promast: inactive

How did CCc1ccccc1NC(=O)/C(C#N)=C/c1ccc(Sc2ccccc2)o1 do in these assays?
MT stabilizer: inactive; HSV augment: inactive; Dynein cargo inh: inactive; Lmaj promast: 93

How did COc1cccc(C2C3=C(N=C4SCC(=O)N42)c2ccccc2CC3)c1OC (stereo not given) do in these assays?
bCat nuc transl: inactive; MT stabilizer: inactive; HSV augment: inactive; Dynein cargo inh: inactive; Lmaj promast: inactive

What do the screens show for `CCc1cc2cc3c(cc2nc1SCC(=O)OC(C)C)OCO3`?
bCat nuc transl: inactive; MT stabilizer: inactive; HSV augment: inactive; Dynein cargo inh: inactive; Lmaj promast: inactive

What do the screens show for `CCOc1cc(-c2c(C#N)c(N)nc3c2CCc2ccccc2-3)ccc1O`?
bCat nuc transl: inactive; MT stabilizer: inactive; HSV augment: inactive; Dynein cargo inh: inactive; Lmaj promast: 90.3

What do the screens show for `CCOC(=O)C(Oc1ccc2c(-c3ccccc3)cc(=O)oc2c1)c1ccccc1` (stereo not given)?
bCat nuc transl: inactive; MT stabilizer: inactive; HSV augment: inactive; Dynein cargo inh: inactive; Lmaj promast: 78

What do the screens show for `O=C1[C@@H]2[C@H](C(=O)N1n1cnnc1)[C@H]1C=C[C@@H]2C1`?
bCat nuc transl: inactive; MT stabilizer: inactive; HSV augment: inactive; Dynein cargo inh: inactive; Lmaj promast: inactive

How did CC(=O)COC(=O)c1cc(-c2ccc(C)cc2)nc2ccccc12 do in these assays?
bCat nuc transl: inactive; MT stabilizer: inactive; HSV augment: inactive; Dynein cargo inh: inactive; Lmaj promast: inactive

How did N#Cc1cccc(NC(=O)NCCc2c[nH]c3ccccc23)c1 do in these assays?
bCat nuc transl: inactive; MT stabilizer: inactive; Dynein cargo inh: inactive; Lmaj promast: 90.5

What do the screens show for `COC(=O)c1c(CCl)noc1C(=O)NCC1CCCO1` (stereo not given)?
bCat nuc transl: inactive; MT stabilizer: inactive; HSV augment: inactive; Dynein cargo inh: inactive; Lmaj promast: 100
